Where a SMILES comes first, the peptide text is derived from it. [ ]: non-standard residue; d: D form. The star is where a group is joined. Orn = NCCC[C@H](N)C(=O)O; Cbz = O=C(OCc1ccccc1)*
Columns and labels:
Serine protease 1 [1] = molecular target: T1, Serine protease 1 (Homo sapiens, UniProt P07477); test: Evaluated for the inhibition of trypsin
Method in brief: (§1)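 Trypsin (0.01 g/L stock in 0.001 N HCl) in 0.046 M Tris with 0.0115 M CaCl2, pH 8.1, inhibitor in 1% DMSO/water, 37 °C. Tosyl-L-arginine methyl ester (0.01 M stock) added, 2 min incubation, A247 change read over 10 min. Each inhibitor level run four times, five or more levels; IC50 from % inhibition plotted against log concentration.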

Kallikrein-1 = Kallikrein-1 (Homo sapiens, UniProt P06870); test: Inhibition of Kallikrein proteolytic enzyme
Sequence of Kallikrein-1 (P06870 whole entry): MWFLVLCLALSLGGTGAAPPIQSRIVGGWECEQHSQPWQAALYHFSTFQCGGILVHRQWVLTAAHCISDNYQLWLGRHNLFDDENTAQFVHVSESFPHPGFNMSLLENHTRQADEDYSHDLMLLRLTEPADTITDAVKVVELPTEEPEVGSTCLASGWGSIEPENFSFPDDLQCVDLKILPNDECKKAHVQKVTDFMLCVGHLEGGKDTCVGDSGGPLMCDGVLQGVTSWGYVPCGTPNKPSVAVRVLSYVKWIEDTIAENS
Method in brief: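 Human urinary kallikrein (0.3 units/mL stock) at 37 °C in 0.46 M Tris pH 8.0 containing 0.0115 M NaCl, inhibitor in 1% DMSO/water. Benzoylarginine ethyl ester (0.5 mM stock) substrate, 2 min incubation, absorbance change at 253 nm over 10 min. Quadruplicate measurements at ≥5 inhibitor concentrations; IC50 read from % inhibition vs log inhibitor concentration.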

Plasminogen [2] = molecular target: T2, Plasminogen (Rattus norvegicus, UniProt Q01177); test: Inhibition of plasmin
T2 sequence (Q01177 97-581 limits assumed): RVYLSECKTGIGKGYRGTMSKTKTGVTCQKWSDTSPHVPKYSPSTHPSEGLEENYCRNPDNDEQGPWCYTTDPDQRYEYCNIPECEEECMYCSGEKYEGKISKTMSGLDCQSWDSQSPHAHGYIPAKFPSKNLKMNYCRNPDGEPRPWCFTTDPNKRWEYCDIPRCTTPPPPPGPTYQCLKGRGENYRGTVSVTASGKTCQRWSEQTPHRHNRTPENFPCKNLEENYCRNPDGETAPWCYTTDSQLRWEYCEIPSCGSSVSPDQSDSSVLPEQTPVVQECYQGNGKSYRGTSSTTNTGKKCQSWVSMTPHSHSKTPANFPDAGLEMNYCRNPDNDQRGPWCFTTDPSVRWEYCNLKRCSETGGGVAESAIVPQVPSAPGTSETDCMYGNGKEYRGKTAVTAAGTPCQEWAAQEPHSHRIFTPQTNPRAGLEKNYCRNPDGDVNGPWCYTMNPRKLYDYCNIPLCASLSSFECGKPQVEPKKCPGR
T2 sequence (Q01177 582-812 limits assumed): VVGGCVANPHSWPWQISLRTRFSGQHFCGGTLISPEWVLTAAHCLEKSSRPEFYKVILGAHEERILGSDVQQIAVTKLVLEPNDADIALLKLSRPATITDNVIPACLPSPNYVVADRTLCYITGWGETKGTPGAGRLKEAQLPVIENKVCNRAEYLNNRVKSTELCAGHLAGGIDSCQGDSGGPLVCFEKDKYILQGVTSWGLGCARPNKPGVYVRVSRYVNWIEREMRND
Method in brief: (§2)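 Plasmin (0.25 casein units/mL stock, in 50% glycerol/2 mM HCl with 5 g/L carbowax) in 0.5 M Tris pH 8.0 with 0.12 M NaCl, inhibitor added in 1% DMSO/water, 37 °C. D-Val-Leu-Lys p-nitroanilide (3.35 mM stock) added, 1 min incubation, then A405 change followed over 10 min. Four runs at ≥5 inhibitor concentrations; % inhibition vs log[I] gives IC50.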

Serine protease 1 [3] = molecular target: T1, Serine protease 1; test: Evaluated for the inhibition of trypsin.(no inhibition at 400 uM); method in brief: as §1
Plasminogen [4] = molecular target: T2, Plasminogen; test: Evaluated for the inhibition of plasmin.(no inhibition at 400 uM); method in brief: as §2
Plasminogen [5] = molecular target: T2, Plasminogen; test: Evaluated for the inhibition of plasmin.( no inhibition at 400 uM); method in brief: as §2

T1 sequence (P07477 whole entry): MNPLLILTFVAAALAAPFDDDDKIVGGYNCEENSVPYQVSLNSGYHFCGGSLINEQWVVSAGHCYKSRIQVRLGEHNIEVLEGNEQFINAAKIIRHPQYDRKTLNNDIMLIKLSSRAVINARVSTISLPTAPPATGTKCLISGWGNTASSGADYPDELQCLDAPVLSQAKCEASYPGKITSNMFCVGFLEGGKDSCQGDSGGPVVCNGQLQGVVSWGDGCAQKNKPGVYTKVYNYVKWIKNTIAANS

Row | SMILES | IC50 (Serine protease 1 [1]) [µM] | IC50 (Kallikrein-1) [µM] | IC50 (Plasminogen [2]) [µM] | IC50 (Serine protease 1 [3]) [µM] | IC50 (Plasminogen [4]) [µM] | IC50 (Plasminogen [5]) [µM]
1 | CC(C)C[C@H](NC(=O)OCc1ccccc1)C(=O)N[C@@H](CC(C)C)C(=O)N[C@H](C=O)CCCN=C(N)N | 164 | 36 | 128 |  |  | 
2 | CC(C)C[C@H](NC(=O)OCc1ccccc1)C(=O)N[C@@H](CC(C)C)C(=O)N[C@H](C=O)CCCCN (Cbz-Leu-Leu-Lys-aldehyde) | 196 | 19 | 184 |  |  | 
3 | CC(C)C[C@H](NC(=O)OCc1ccccc1)C(=O)N[C@@H](CC(C)C)C(=O)N[C@H](C=O)CCCN (Cbz-Leu-Leu-[Orn]-aldehyde) |  | 29.3 |  | > 400 | > 400 | 
4 | CC(C)C[C@H](NC(=O)OCc1ccccc1)C(=O)N[C@@H](Cc1ccccc1)C(=O)N[C@H](C=O)CCCN=C(N)N (Cbz-Leu-Phe-Arg-aldehyde) | 107 | 33.3 | 79.9 |  |  | 
5 | CC(C)C[C@H](NC(=O)OCc1ccccc1)C(=O)N[C@@H](Cc1ccccc1)C(=O)N[C@H](C=O)CCCCN (Cbz-Leu-Phe-Lys-aldehyde) |  | 20.3 | 47 | > 400 |  | 
6 | CC(C)C[C@H](NC(=O)OCc1ccccc1)C(=O)N[C@@H](Cc1ccccc1)C(=O)N[C@H](C=O)CCCN (Cbz-Leu-Phe-[Orn]-aldehyde) |  | 82.4 |  | > 400 |  | > 400
7 | CC(C)C[C@H](NC(=O)OCc1ccccc1)C(=O)N[C@H](C(=O)N[C@H](C=O)CCCN=C(N)N)C(C)C (Cbz-Leu-Val-Arg-aldehyde) | 81.4 | 11.2 | 10.2 |  |  | 
8 | CC(C)C[C@H](NC(=O)OCc1ccccc1)C(=O)N[C@H](C(=O)N[C@H](C=O)CCCCN)C(C)C (Cbz-Leu-Val-Lys-aldehyde) |  | 14.8 | 18.5 | > 400 |  | 
9 | CC(C)C[C@H](NC(=O)OCc1ccccc1)C(=O)N[C@H](C(=O)N[C@H](C=O)CCCN)C(C)C (Cbz-Leu-Val-[Orn]-aldehyde) |  | 53.8 | 432 | > 400 |  | 
10 | CC(C)C[C@H](NC(=O)[C@H](Cc1ccccc1)NC(=O)OCc1ccccc1)C(=O)N[C@H](C=O)CCCN=C(N)N (Cbz-Phe-Leu-Arg-aldehyde) | 45.9 | 25.7 | 10.2 |  |  | 
11 | CC(C)C[C@H](NC(=O)[C@H](Cc1ccccc1)NC(=O)OCc1ccccc1)C(=O)N[C@H](C=O)CCCCN (Cbz-Phe-Leu-Lys-aldehyde) |  | 25.6 | 8.9 | > 400 |  | 
12 | CC(C)C[C@H](NC(=O)[C@H](Cc1ccccc1)NC(=O)OCc1ccccc1)C(=O)N[C@H](C=O)CCCN (Cbz-Phe-Leu-[Orn]-aldehyde) |  | 112 | 242 | > 400 |  | 
